One block for each molecule: values may come before it. Active and inactive are the calls of the source. The calls are words filed in the database; no cut-off is given here.
What was measured:
HCT-116 [1] = test: Antiproliferative activity against human HCT116 cells after 72 hrs by SRB assay; format: functional, cell-based; details: HCT-116, 72 h
HCT-116 [2] = test: Inhibition of Bmi1 protein expression in human HCT116 cells after 8 hrs by Western blot analysis; format: functional, cell-based
HT-29 = test: Antiproliferative activity against human HT-29 cells after 72 hrs by SRB assay; format: functional, cell-based; details: HT-29, 72 h
HCT-8 = test: Antiproliferative activity against human HCT8 cells after 72 hrs by SRB assay; format: functional, cell-based; details: HCT-8, 72 h
[3] = Antiproliferative activity against HAF after 72 hrs by SRB assay; design: species or system Homo sapiens
[4] = Selectivity index, ratio of IC50 for HAF to IC50 for human HCT116 cells; format: toxicity; details: HAF cells versus HCT116 cells, read-out: Ratio IC50
[5] = Selectivity index, ratio of IC50 for HAF to IC50 for human HT-29 cells; format: toxicity; details: HAF cells versus HT-29 cells, read-out: Ratio IC50
[6] = Selectivity index, ratio of IC50 for HAF to IC50 for human HCT8 cells; format: toxicity; details: HAF cells versus HCT8 cells, read-out: Ratio IC50
HCT-116 [7] = test: Potency index, ratio of PTC-209 IC50 to compound IC50 for antiproliferative activity against human HCT116 cells; format: functional
HCT-116 [8] = test: Effect on total H2A protein expression in human HCT116 cells at 0.5 to 4 uM after 8 hrs by Western blot analysis; format: functional, cell-based
Procedure, shortened: (§1)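 HCT116 cells treated with test agents at the indicated concentrations for 8 h. Bmi-1, H2A-K119 ubiquitinated H2A (ub-H2A), total H2A and Ring1b detected by Western blot.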

HCT-116 [9] = test: Effect on total Ring1b protein expression in human HCT116 cells at 0.5 to 4 uM after 8 hrs by Western blot analysis; format: functional, cell-based; procedure, shortened: as §1
[10] = molecular target: T1, Polycomb complex protein BMI-1 (Homo sapiens) (UniProt P35226); test: Inhibition of Bmi1 in human HCT116 cells assessed as reduction in H2A-K119Ub level after 8 hrs by Western blot analysis; format: cell-based; procedure, shortened: as §1
T1 sequence (whole entry): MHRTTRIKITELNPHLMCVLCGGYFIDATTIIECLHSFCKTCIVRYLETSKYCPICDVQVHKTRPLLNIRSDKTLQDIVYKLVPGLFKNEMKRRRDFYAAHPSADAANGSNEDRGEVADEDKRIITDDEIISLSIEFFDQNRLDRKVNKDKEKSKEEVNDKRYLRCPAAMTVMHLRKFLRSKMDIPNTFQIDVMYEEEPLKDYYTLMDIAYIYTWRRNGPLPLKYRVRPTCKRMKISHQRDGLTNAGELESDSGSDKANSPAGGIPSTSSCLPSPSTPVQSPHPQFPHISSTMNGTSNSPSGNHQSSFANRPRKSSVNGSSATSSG

HCT-116 [11] = test: Antimigratory activity against human HCT116 cells after 24 hrs by crystal violet staining based transwell migration assay; format: functional, cell-based
Procedure, shortened: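 HCT116 cells were tested for migration through a transwell chamber at 0.5 and 1 μM, compared against an untreated (0 μM) control. Significance was assessed versus that control.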

HCT-116 [12] = test: Inhibition of colony formation in human HCT116 cells at 0.1 to 0.4 uM after 7 days by crystal violet staining based assay; format: functional, cell-based
HCT-116 [13] = test: Inhibition of cancer stem cell proliferation in human HCT116 cells assessed as CD133/CD44-positive cell population at 1 uM after 48 hrs by flow cytometry (reference value: 85.1 to 86.6%); format: functional; design: scale not given: the % may be the effect or the level left
HCT-116 [14] = test: Induction of apoptosis in human HCT116 cells at 1 uM after 48 hrs by Annexin V/propidium iodide staining based flow cytometry relative to control; format: functional
HCT-116 [15] = test: Antitumor activity against human HCT116 cells xenografted in nude mouse assessed as tumor growth inhibition at 10 mg/kg/day, ip for 18 days; format: functional, organism-based
Procedure, shortened: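 Nude mice bearing subcutaneous HCT116 tumors, randomized four groups (n = 6 each), including a DMSO vehicle group. Dosing was intraperitoneal once daily for 18 days, then sacrifice. Removed tumors were weighed and tumor volume recorded, and body weight was followed. Significance was tested versus vehicle control.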

Mus musculus [16] = test: Toxicity in nude mouse xenografted with human HCT116 cells assessed as change in body weight at 10 mg/kg/day, ip for 18 days; format: organism-based; details: in vivo, 432 h
HCT-116 [17] = test: Antitumor activity against human HCT116 cells xenografted in nude mouse assessed as reduction in Ki67 expression in tumor at 10 mg/kg/day, ip for 18 days by IHC analysis; format: functional, organism-based
Procedure, shortened: (§2)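 Subcutaneous HCT116 xenografts in nude mice, randomized into groups of n = 6. Dosing was daily intraperitoneal injection for 18 days with DMSO as vehicle control. Mice were then sacrificed, and excised tumors were stained by immunohistochemistry for Ki67 and Bmi-1, compared with vehicle-treated controls.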

Mus musculus [18] = test: Decrease in Bmi1 expression in tumors of nude mouse xenografted with human HCT116 cells at 10 mg/kg/day, ip for 18 days by IHC analysis; format: functional, organism-based; procedure, shortened: as §2

Structure (SMILES): COc1cc2c(cc1C(=O)Nc1ccc(C(C)=O)cc1)CC[C@H]1C(C)(C)C(=O)C(C#N)=C[C@]21C
- IC50 (HCT-116 [1]): 2100 nM
- inhibition (HCT-116 [2]): Active

Structure (SMILES): COc1cc2c(cc1C(=O)NCC(=O)O)CC[C@H]1C(C)(C)C(=O)C(C#N)=C[C@]21C
- IC50 (HCT-116 [1]): > 50000 nM

Structure (SMILES): COc1cc2c(cc1C(=O)O)CC[C@H]1C(C)(C)C(=O)C(C#N)=C[C@]21C
- IC50 (HCT-116 [1]): > 50000 nM

Structure (SMILES): COc1cc2c(cc1C(=O)NCc1ccc(OC(F)(F)F)cc1)CC[C@H]1C(C)(C)C(=O)C(C#N)=C[C@]21C
- IC50 (HCT-116 [1]): 1040 nM
- IC50 (HT-29): 1370 nM
- IC50 (HCT-8): 1600 nM
- IC50 [3]: 5190 nM
- selectivity ratio [4]: 3.2 to 5
- selectivity ratio [5]: 3.2 to 5
- selectivity ratio [6]: 3.2 to 5

Structure (SMILES): CNC(=O)c1cc2c(cc1OC)[C@@]1(C)C=C(C#N)C(=O)C(C)(C)[C@@H]1CC2
- IC50 (HCT-116 [1]): 8540 nM

Structure (SMILES): COc1cc2c(cc1C(=O)NNc1ccc(OC(F)(F)F)cc1)CC[C@H]1C(C)(C)C(=O)C(C#N)=C[C@]21C
- IC50 (HCT-116 [1]): 900 nM
- IC50 (HT-29): 1620 nM
- IC50 (HCT-8): 1310 nM
- IC50 [3]: 4550 nM
- selectivity ratio [4]: 2.8 to 5
- selectivity ratio [5]: 2.8 to 5
- selectivity ratio [6]: 2.8 to 5

Structure (SMILES): COc1cc2c(cc1C(=O)Nc1ccc(C(N)=O)cc1)CC[C@H]1C(C)(C)C(=O)C(C#N)=C[C@]21C
- IC50 (HCT-116 [1]): 850 nM

Structure (SMILES): COc1cc2c(cc1C(=O)Nc1ccc(OC(F)(F)F)cc1)CC[C@H]1C(C)(C)C(=O)C=C[C@]21C
- IC50 (HCT-116 [1]): 4560 nM
- inhibition (HCT-116 [2]): inactive
- IC50 (HT-29): 4090 nM
- IC50 (HCT-8): 5670 nM
- IC50 [3]: 17100 nM
- selectivity ratio [4]: 3 to 3.8
- selectivity ratio [5]: 3 to 3.8
- selectivity ratio [6]: 3 to 3.8

Structure (SMILES): CC1(C)C(=O)C(C#N)=C[C@]2(C)c3cc(O)c(C(=O)Nc4ccc(OC(F)(F)F)cc4)cc3CC[C@@H]12
- IC50 (HCT-116 [1]): 2000 nM
- inhibition (HCT-116 [2]): inactive
- IC50 (HT-29): 2380 nM
- IC50 (HCT-8): 3060 nM
- IC50 [3]: 13800 nM
- selectivity ratio [4]: 4.5 to 6.9
- selectivity ratio [5]: 4.5 to 6.9
- selectivity ratio [6]: 4.5 to 6.9

Structure (SMILES): COc1cc2c(cc1C(=O)Oc1ccccc1)CC[C@H]1C(C)(C)C(=O)C(C#N)=C[C@]21C
- IC50 (HCT-116 [1]): 1310 nM

The next molecules have a lower IC50 (HCT-116 [1]) than those just listed; values first:

- IC50 (HCT-116 [1]): 300 nM
- IC50 (HT-29): 540 nM
- IC50 (HCT-8): 600 nM
Structure (SMILES): COc1cc2c(cc1C(=O)Nc1ccc(OC(F)(F)F)cc1)CC[C@H]1C(C)(C)C(=O)C(C#N)=C[C@]21C
- IC50 [3]: 3220 nM
- selectivity ratio [4]: 5.4 to 10.7
- selectivity ratio [5]: 5.4 to 10.7
- selectivity ratio [6]: 5.4 to 10.7
- Ratio IC50 (HCT-116 [7]): 2

- IC50 (HCT-116 [1]): 430 nM
- IC50 (HT-29): 560 nM
- IC50 (HCT-8): 580 nM
Structure (SMILES): COc1cc2c(cc1C(=O)Nc1cccc(OC(F)(F)F)c1)CC[C@H]1C(C)(C)C(=O)C(C#N)=C[C@]21C
- IC50 [3]: 3570 nM
- selectivity ratio [4]: 6.2 to 8.3
- selectivity ratio [5]: 6.2 to 8.3
- selectivity ratio [6]: 6.2 to 8.3

- IC50 (HCT-116 [1]): 570 nM
Structure (SMILES): COc1cc2c(cc1C(=O)Nc1ccc(C#N)cc1)CC[C@H]1C(C)(C)C(=O)C(C#N)=C[C@]21C

- IC50 (HCT-116 [1]): 560 nM
Structure (SMILES): C=CCOc1ccc(NC(=O)c2cc3c(cc2OC)[C@@]2(C)C=C(C#N)C(=O)C(C)(C)[C@@H]2CC3)cc1

- IC50 (HCT-116 [1]): 530 nM
Structure (SMILES): COc1cc2c(cc1C(=O)Nc1ccc(Br)cc1)CC[C@H]1C(C)(C)C(=O)C(C#N)=C[C@]21C

- IC50 (HCT-116 [1]): 820 nM
Structure (SMILES): CCOc1ccc(NC(=O)c2cc3c(cc2OC)[C@@]2(C)C=C(C#N)C(=O)C(C)(C)[C@@H]2CC3)cc1

- IC50 (HCT-116 [1]): 750 nM
Structure (SMILES): COc1cc2c(cc1C(=O)Nc1ccc(N)cc1)CC[C@H]1C(C)(C)C(=O)C(C#N)=C[C@]21C

- IC50 (HCT-116 [1]): 650 nM
- IC50 (HCT-116 [2]; HCT-116, 8 h): 700 nM
- IC50 (HT-29): 610 nM
- IC50 (HCT-8): 590 nM
- inhibition [10]: Dose-dependent effect
Structure (SMILES): COc1cc(Br)c(Nc2nc(-c3c(C)nc4ncccn34)cs2)c(Br)c1
- Activity (HCT-116 [8]): inactive
- Activity (HCT-116 [9]): inactive
- inhibition (HCT-116 [2]): Dose-dependent effect
- IC50 [3]: 1030 nM
- selectivity ratio [4]: 1.6 to 1.7
- selectivity ratio [5]: 1.6 to 1.7
- selectivity ratio [6]: 1.6 to 1.7
- Activity (HCT-116 [11]): Dose-dependent effect
- inhibition (HCT-116 [12]): Active
- Activity (HCT-116 [13]): 79.7%
- Activity (HCT-116 [14]): 14.74%
- TGI (HCT-116 [15]): Active
- Activity (Mus musculus [16]): Non-Toxic
- Activity (HCT-116 [17]): Active
- Activity (Mus musculus [18]): Active

- IC50 (HCT-116 [1]): 760 nM
Structure (SMILES): COc1cc2c(cc1C(=O)Nc1ccccc1)CC[C@H]1C(C)(C)C(=O)C(C#N)=C[C@]21C

- IC50 (HCT-116 [1]): 670 nM
Structure (SMILES): COc1cc2c(cc1C(=O)Nc1ccc(Cl)cc1)CC[C@H]1C(C)(C)C(=O)C(C#N)=C[C@]21C

- IC50 (HCT-116 [1]): 250 nM
- IC50 (HT-29): 280 nM
- IC50 (HCT-8): 290 nM
Structure (SMILES): COC(=O)[C@]12CCC(C)(C)C[C@H]1[C@H]1C(=O)C=C3[C@@]4(C)C=C(C#N)C(=O)C(C)(C)[C@@H]4CC[C@@]3(C)[C@]1(C)CC2 [BARDOXOLONE METHYL]
- inhibition (HCT-116 [2]): Active
- IC50 [3]: 2100 nM
- selectivity ratio [4]: 7.2 to 8.4
- selectivity ratio [5]: 7.2 to 8.4
- selectivity ratio [6]: 7.2 to 8.4

- IC50 (HCT-116 [1]): 320 nM
Structure (SMILES): COc1cc2c(cc1C(=O)Nc1ccc(C(F)(F)F)cc1)CC[C@H]1C(C)(C)C(=O)C(C#N)=C[C@]21C

- IC50 (HCT-116 [1]): 690 nM
Structure (SMILES): COC(=O)c1ccc(NC(=O)c2cc3c(cc2OC)[C@@]2(C)C=C(C#N)C(=O)C(C)(C)[C@@H]2CC3)cc1

Source: ChEMBL document CHEMBL4266059, “Synthesis of Cyanoenone-Modified Diterpenoid Analogs as Novel Bmi-1-Mediated Antitumor Agents” (ACS Med Chem Lett, 2018)
